Source: article PMC4427841 (British journal of haematology, 2010)
Values joined by “and” are separate entries in the source; they are usually repeats but may differ in a detail not shown here. Identical values can stand only once. “Also recorded” adds a separate entry of the source.

Columns and labels:
MM.1S tumors = assay: Human plasmacytoma xenograft efficacy study; type: in vivo, CB-17 SCID mice; conditions: 0.15 mg/kg i.v. twice a week for three weeks
Method in brief: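 Male CB-17 SCID mice (4-6 wk) were given 5.0 × 106 MM.1S cells s.c. in the flank in serum-free RPMI. They then received 0.15 mg/kg i.v. or vehicle (2% DMSO/98% of 5% Solutol) twice weekly for three weeks (D1, D4, D8, D11, D15, D18); n=5 per group. Tumors were measured with calipers every third day, and volume was calculated as V = 0.5 a × b2. Mean ± SD; Student's t test, P < 0.05.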

CT-L proteasome activity = conditions: MTD doses (0.7 mg/m^2), other clinical trials; cited from earlier work
[1] = target: 20S proteasome chymotrypsin-like (CT-L, β5) activity (Homo sapiens, UniProt P28074); type: in vivo, CB-17 SCID mice bearing human MM.1S tumors; conditions: MM1.S, iv, read-out: CT-L proteasome activity inhibition in tumors, tumor, 24h after a single treatment, 0.15 mg/kg i.v.
proteasome [2] = conditions: rats, single dose 0.15 mg/kg; ref Chauhan, et al 2005; cited from earlier work
[3] = test system: Factor VIII-positive cells in xenografted MM.1S tumors; assay: IHC Factor VIII staining; type: in vivo, CB-17 SCID mice; conditions: vs vehicle alone, tumors harvested Day 21
Method in brief: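 Xenograft-bearing mice received vehicle or 0.15 mg/kg i.v. twice weekly for three weeks. MM.1S tumors were harvested 3h after the last dose (Day 21), and paraffin-embedded sections were immunostained for Factor VIII as an angiogenesis marker. The images shown are representative of two mice per treatment.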

[4] = Tolerability in efficacy study; type: in vivo, CB-17 SCID mice; conditions: 0.15 mg/kg i.v. twice a week for three weeks
[5] = test system: CHOP/GADD153, phospho-eIF2α, Bip, Hsp70 in xenografted MM.1S tumors; assay: Immunoblot of ER stress proteins in tumor lysates; type: in vivo, CB-17 SCID mice; conditions: tumors harvested 3h after last dose (Day 21)
[6] = test system: caspase-3 activation / PARP cleavage in xenografted MM.1S tumors; assay: In situ detection of apoptosis and immunoblot; type: in vivo, CB-17 SCID mice
Method in brief: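 Xenograft-bearing mice were treated i.v. with 0.15 mg/kg or vehicle twice weekly for three weeks. Tumors were harvested on Day 21, either 3h after the last dose (immunoblot) or at endpoint (IHC). For in situ staining, apoptotic cells were identified by cleaved caspase-3. Tumor lysates (three mice per group) were immunoblotted for PARP, cleaved caspase-3 and GAPDH, using HRP-conjugated secondary antibodies and ECL detection.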

[7] = test system: 20S proteasome CT-L, C-L, and T-L activities; assay: Ex vivo 20S proteasome activities; type: in vivo, CB-17 SCID mice bearing human MM.1S tumors; conditions: for inhibition of all three proteasome activities in tumor: approximately
Method in brief: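 Male CB-17 SCID mice (4-6 wk) carrying s.c. flank MM.1S xenografts (5.0 × 10^6 cells) were dosed i.v. at ∼200-300 mm3 with 0.15 mg/kg once (D1) or three times (D1, D4, D8), or with vehicle (2% DMSO in 5% Solutol). Euthanasia at 10 min, 1, 4, 24h. Homogenates used 20 μg protein in HEPES/EDTA pH 8.0 buffer with 60 μM fluorogenic substrate (Bz-VGR-AMC for T-L) and 0.05% SDS for CT-L/C-L. Reported as % inhibition vs vehicle; mean ± SD, n = 3.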

proteasome [8] = conditions: ref Chauhan, et al 2005; cited from earlier work
[9] = tumors, single dose 0.15 mg/kg i.v.

## C[C@@]12OC(=O)[C@]1([C@@H](O)[C@@H]1C=CCCC1)NC(=O)[C@@H]2CCCl [NPI-0052, marizomib]
MM.1S tumors
  day on which anti-MM activity (delay in tumor growth) was first evident: 7 days and 5 to 7 days
  tumor growth relative to vehicle-treated control: significantly decreased tumor growth
CT-L proteasome activity
  inhibition of CT-L proteasome activity at MTD doses: Complete inhibition
  neuropathy or myelosuppression at MTD doses: without evidence of neuropathy or myelosuppression
[1]
  inhibition at 0.15 mg/kg: 60%
Proteasome [2]
  time for recovery of proteasome inhibition in PWB: ≤ 7 days
[3]
  Factor VIII-positive cells in tumor sections: dramatically decreased
[4]
  toxicity (body weight, overall appearance): not associated with any toxicity
[5]
  endoplasmic stress-response proteins in tumor lysates: upregulation of CHOP/GADD153, phospho-eIF2α, Bip, and Hsp70
[6]; tumors harvested 3h after last treatment (Day 21)
  PARP cleavage in tumor lysates: robust cleavage
[6]; tumors harvested day 21, vs untreated control mice
  caspase-3 positive cells in tumor sections: increased numbers of caspase-3 positive cells
[7]; PWB, liver, spleen, lung, kidney, single dose 0.15 mg/kg i.v.
  time to onset of inhibition of all three proteasome activities: ≤ 10 min
[7]; all tissues examined except PWB and tumors, single dose
  time for proteasome activities to return to baseline: ≤ 24 h
[7]; brain tissue, any time point after single or three doses, 0.15 mg/kg i.v., 0.15 mg/kg
  inhibition of proteasome activity in brain: does not inhibit; also recorded: no significant inhibition
[7]; liver, kidney, lung, spleen, after three doses
  time for recovery of all three proteasome activities: ≤ 24 h
[7]; most tissues, without significant toxicity
  inhibition of all three proteasome activities in most tissues: greater than 70%
[7]; other organs (lung, liver, spleen, kidney)
  duration of proteasome inhibition: < 24 h
[7]; 24h post single dose
  inhibition of all three proteasome activities in tumor: 25-60%
[7]; 24h post third dose
  inhibition of all three proteasome activities in tumor: 70-80%
[7]; tumors and PWB
  duration of proteasome inhibition: > 24 h
[7]; tumors, PWB and other tissues except brain, within 10 mins following the third dose, 0.15 mg/kg i.v.
  inhibition of all three proteasome activities: 65-90%
[7]; [9]
  time of maximal inhibition of proteasome activities in tumors: 24 h
  time to onset of inhibition of proteasome activities in tumors: ≤ 1 h

## CC(C)C[C@H](NC(=O)[C@H](Cc1ccccc1)NC(=O)c1cnccn1)B(O)O [bortezomib]
Proteasome [8]
  time for recovery of proteasome activity in blood: ≥ 48 h
